# Screening results: PubChem BioAssay, several laboratories
# Only some compounds are listed: those with a hit (about 2.1% of all), similar ones and a draw of the others.
# aDG glyco act: alpha-DG glycosylation activation; actives 0.22% (n = 360,000); Pro5-aDG cells, alpha-DG glycosylation AlphaScreen (IIH6); 0% Pro5, 100% B10-LARGE cell signal; activation, % at 10 µM;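 active = activation of at least 8% versus controls, or a plate z-score of at least 8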;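 note: Pro5 are CHO cells carrying HIG-tagged alpha-DG that lacks glycosylation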
# PfGluPho inh: PfG6PD (Plasmodium falciparum) enzyme inhibition | PfGluPho enzyme, NADPH resazurin-diaphorase fluorescence | inhibition, % at 20 µM | actives 0.78% (n = 350,000) | AID 504690;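 active = inhibition reaching at least a set limit at 20 µM in the primary screen, cut at about 59% in these data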;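 note: 0% = DMSO wells with substrate and 100% = DMSO wells lacking glucose-6-phosphate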
# HKDC1 inhibitor: inhibitors of human hexokinase HKDC1; Q2TB90; recombinant HKDC1, G6PDH/diaphorase resazurin coupled fluorescence; inhibition, % at 20 µM; actives 0.16% (n = 340,000); AID 493160;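 active = inhibition above about 35% when tested at 20 µM, limit read from the data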;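 note: plate controls were DMSO wells with enzyme for no effect and DMSO wells lacking enzyme for full effect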
#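 test system = in-house recombinant HK5 (HKDC1) enzyme | amount = HKDC1 at 5 µg/mL | control set = DMSO-enzyme wells negative, buffer-substituted wells positive | compound = one dose of 20 µM, 1% DMSO | schedule = reaction time 90 min, room temperature, protected from light | technique = resorufin fluorescence at 613 nm | reagent = glucose with 1 mM ATP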
# UCH37 inh: inhibitors of human deubiquitinating enzyme UCH37 | Q9Y5K5 | purified proteasome/UCH37, Ub-AMC cleavage fluorescence | inhibition, % (no concentration beside the values) | actives 0.33% (n = 330,000);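 active = mean inhibition over replicate wells above about 20%, limit read from the data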;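 note: 0% = compound-free wells with enzyme and 100% = wells lacking proteasome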
# Target sequence (Q9Y5K5 whole entry, looked up): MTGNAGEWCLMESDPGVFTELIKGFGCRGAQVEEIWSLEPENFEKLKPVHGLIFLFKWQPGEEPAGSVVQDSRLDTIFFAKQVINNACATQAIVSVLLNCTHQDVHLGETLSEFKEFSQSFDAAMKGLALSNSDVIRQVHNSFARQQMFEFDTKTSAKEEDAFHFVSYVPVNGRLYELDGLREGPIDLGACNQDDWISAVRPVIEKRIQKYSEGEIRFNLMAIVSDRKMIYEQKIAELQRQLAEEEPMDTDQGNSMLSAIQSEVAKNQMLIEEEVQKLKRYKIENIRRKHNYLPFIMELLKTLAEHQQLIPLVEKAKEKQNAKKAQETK
#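 Signal – fluorescence, ex 355 nm, em 460 nm · System – Proteasome-bound UCH37 · Input – 0.15 nM proteasome as dispensed · Timing – 30 min preincubation with enzyme, 25 min cleavage at room temperature · Read-out basis – percent inhibition of cleavage signal versus uninhibited and no-proteasome wells · Medium – Tris-HCl pH 7.4 with ATP-MgCl2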
# Cardio protect: myocardial damage modulation in H9c2 cells | actives 0.63% (n = 360,000) | H9c2 cardiomyocytes, H2O2 injury protection, ATPLite, 2 h | AID 588492 | protection from H2O2 cell death, % at 20 µM;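 active = compounds giving at least 50% protection of heart cells from peroxide-induced death in the single-dose screen, raw or plate-pattern-corrected value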;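 note: 0% = DMSO wells with peroxide and 100% = DMSO wells without peroxide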
# B2AR ag: agonists of human beta-2 adrenergic receptor inducing internalization; P07550; Am2.2-beta2AR cells, FAP receptor internalization, flow cytometry; actives 0.43% (n = 340,000); response, % (test concentration not listed);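 active = response above a set limit, near 3 SD of response in nonfluorescent compounds, cut at about 42% in these data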
# Beta2AR ag CP1: agonists of human beta-2 adrenergic receptor; shares compounds with B2AR ag; Am2.2-beta2AR cells, FAP surface receptor, flow cytometry; active compounds read low; percent response (surface receptor), % at 10 µM; actives 25% (n = 1,100); AID 540358;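 active = surface receptor percent response at or below 58%, roughly 3 SD from nonfluorescent compounds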
# B2AR FAP counter: fluorescence artifact in beta-2AR agonist FAP counterscreen | calls only at 10 µM | shares compounds with B2AR ag | Am2.2 cells, FAP fluorogen flow cytometry; active compounds read low | AID 588765 | 1,100 tested, under 10 active;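 active = percent response below a set limit in fluorescence channel 1 and below 50% in channel 8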
# Starred values were filed as active, the others as inactive; i = inactive; . = no result shown.
SMILES,aDG glyco act,PfGluPho inh,HKDC1 inhibitor,UCH37 inh,Cardio protect,B2AR ag,Beta2AR ag CP1,B2AR FAP counter
Oc1ccc(C=Nn2cc(-c3ccccc3)[nH]c2=S)cc1,.,.,.,-2,.,.,.,.
CCOc1ccc(C2CC(=O)c3c([nH]c(C(=O)OC)c3C)C2)cc1OC (stereo not drawn),0,-5,-4,2,8,14,.,.
Cc1cc(S(=O)(=O)N2CCOCC2)ccc1OCC(=O)Nc1ccc(F)cc1,0,7,-8,3,-7,3,112,i
COc1ccc(OC)c(NC(=O)COc2ccc(Br)cc2)c1,0,13,-3,-1,-4,68*,105,i
COc1ccc(/C(O)=C2\C(=O)C(=O)N(c3cc(C)on3)C2c2ccccc2OC)cc1 (stereo not drawn),0,-18,2,6,10,50*,112,i
Cc1[nH]c(=O)[nH]c(=O)c1C=NNC(=O)CCCCCNC(=O)OC(C)(C)C,.,.,.,5,.,.,.,.
Cc1nc2ccccc2c(=O)n1/N=C/c1ccccc1O,0,8,-9,.,2,-5,.,.
O=C(CN1CCc2ccccc2C1)Nc1ccccc1N1CCCCCC1,0,23,1,2,-18,110*,97,i
O=C(NN=Cc1cnc(N2CCCCC2)s1)c1ccc(Cl)cc1,.,.,.,-4,.,.,.,.
COc1cc(/C=C2/CCCC(C(=O)C(F)(F)F)=C2O)ccc1O,0,-26,-7,2,12,21,.,.
Oc1ccc(N=Nc2ccc(Br)cc2)c(O)c1,0,-7,3,.,-3,2,.,.
COc1ccc(Cn2nc(-c3ccccc3)c(N3CCCCC3)cc2=O)cc1,0,-15,-3,3,2,108*,38*,i
CC(=O)Nc1cc(C(=O)OC(C(=O)c2ccccc2)c2ccccc2)ccc1C (stereo not drawn),0,-34,-2,5,4,121*,22*,i
Cc1ccc(C=c2sc3nc(-c4ccccc4Br)nn3c2=O)o1,.,.,.,9,.,.,.,.
CC(=O)Nc1ccc(NC(=O)CSCc2ccccc2Cl)cc1,0,-5,5,7,1,-14,.,.
Cc1ccc(S(=O)(=O)Nc2ccc(N3CCOCC3)cc2)cc1,0,10,-3,-2,3,-2,.,.
COc1ccc(-c2nc3c4ccccc4ccn3c2CN2CCOCC2)cc1OC,2,14,0,-46,-7,53*,41*,i
C=CCn1c(CCNC(=O)c2cccs2)nnc1SCC(=O)c1ccc(Br)cc1,1,23,-5,2,8,98*,19*,i
O=C1NC(=O)c2cc(Br)cc3cccc1c23,0,-12,0,4,36,-9,.,.
Cc1ccc(SCC(=O)Nc2ccc(-c3nnc(-c4ccco4)o3)cc2)cc1,0,6,7,-2,-8,82*,34*,i
c1ccc(-c2nccc(-c3ccc(-n4cnc5ccccc54)cc3)n2)cc1,0,1,17,4,2,71*,96,i
CCN(CC)CCNc1ncnc2c1sc1nc(N3CCCC3)c3c(c12)CC(C)(C)OC3,0,11,17,0,-9,65*,96,i
Nc1ccc(C(=O)NN=Cc2cn(Cc3ccccc3F)c3ccccc23)cc1,.,.,.,-4,.,.,.,.
Cc1ccc(NC(=S)NNC(C)(C)C)cc1,1,18,-7,0,-2,1,103,i
CCOC(=O)N1CCN(Cc2c(F)cccc2F)CC1,0,-17,-9,0,-5,51*,101,i
SMILES,aDG glyco act,PfGluPho inh,HKDC1 inhibitor,UCH37 inh,Cardio protect,B2AR ag,Beta2AR ag CP1,B2AR FAP counter
CN(C)CCNc1ncnc2c1sc1nc(N3CCCC3)c3c(c12)CC(C)(C)OC3,1,7,10,-2,-6,72*,35*,i
CC1CCN(C(=S)c2ccc(O)cc2)CC1,0,7,-5,1,-4,-1,.,.
O=S(=O)(c1cc(F)ccc1F)N1CCC2(CC1)OCCO2,0,-8,7,4,-5,9,.,.
Cc1ccccc1NC(=O)CN1C(=O)S/C(=C\c2cccn2-c2cccc(C(=O)O)c2)C1=O,0,-18,-3,-12,4,4,.,.
CCN(CC)CCn1c(O)c(N=O)c2ccccc21,0,-2,-10,1,2,10,.,.
O=C(CN1CCN(Cc2ccccc2)CC1)NN=Cc1c[nH]c2ccccc12,.,.,.,3,.,.,.,.
CN(C)C=Nc1c(C#N)cnn1-c1nc2ccccc2s1,.,.,.,1,.,.,.,.
CC(=NNC(=O)C(C)n1nc(C)c([N+](=O)[O-])c1C)c1ccccc1O (stereo not drawn),.,.,.,0,.,.,.,.
CN1CC(=O)N(CC(=O)NCCc2ccc(F)cc2)c2ccccc2C1=O,0,0,-1,2,-4,-4,.,.
O=C(c1cc(-c2ccc(Cl)cc2)n(-c2ccc(Cl)c(Cl)c2)n1)N1CCOCC1,0,31,3,5,2,30,.,.
CC1CCN(Cc2c(C(=O)NN=Cc3cccc(Cl)c3)nnn2-c2nonc2N)CC1,.,.,.,4,.,.,.,.
CN(C(=O)c1ccc(NC(=O)Cc2cccc(NC(=O)C3CCN(C(=O)C4CCC4)CC3)c2)cc1)C1CC1,0,-2,-6,2,-30,-8,113,i
Cc1[nH]c2ccccc2c1C=NNC(N)=S,.,.,.,11,.,.,.,.
Cc1cccc(C=NNC(=O)Cn2nnnc2N)n1,.,.,.,0,.,.,.,.
Cc1ncc(CN2CCCC(C(=O)Nc3ccc(-c4cccc(F)c4)cc3)C2)s1 (stereo not drawn),1,15,-5,-1,-5,51*,25*,i
COc1ccccc1C(C)Nc1nc(-c2cccnc2)nc2ccccc12 (stereo not drawn),0,12,-2,2,8,8,112,i
COc1cc(C=NNC(=O)c2ccncc2)cc(OC)c1OC,.,.,.,5,.,.,.,.
O=C(COc1ccc(S(=O)(=O)N2CCCC2)cc1Cl)Nc1ccc2c(c1)OCO2,0,-11,-1,6,3,-2,118,i
COCCNC(=S)NN=C(C)c1ccc(Cl)c(Cl)c1,.,.,.,1,.,.,.,.
CCC(C)=NNc1nc2sc3c(c2c(=O)[nH]1)CC(C)(C)OC3,.,.,.,1,.,.,.,.
CCCCCCCCCn1c2c(c(=N)c3c1CCC3)CCCC2,0,0,0,9,-22,80*,103,i
